Experimental data taken from ChEMBL document CHEMBL1133252 (Bioorg Med Chem Lett, 2000).

Columns and labels:
HT-29 = assay: Inhibitory activity against colon tumor cell line HT-29 after 72 hr continuous exposure to compound; assay type: functional, cell-based; conditions: Homo sapiens, HT-29, 72 h
Outline: (§1)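 Log-phase cells were plated in triplicate at 2500–3500 cells/well, and the compound was added 24 h later for 72 h continuous exposure. […] Media: A2780/143B DMEM+5% FBS; HT29 DMEM+10% FBS; HCT116 RPMI+10% FBS; ADDP (cisplatin-resistant A2780) RPMI+5% FBS.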

[1] = target: Serine/threonine-protein phosphatase 2A catalytic subunit (Gallus gallus); assay: Inhibitory activity against partially purified (chicken skeletal muscle) Protein phosphatase 2A
143B = assay: Inhibitory activity against tumor osteosarcoma cell line 143B after 72 hr continuous exposure to compound; assay type: functional, cell-based; conditions: Homo sapiens; outline: as §1
A2780 = assay: Inhibitory activity against ovarian tumor cell line A2780 after 72 hr continuous exposure to compound; assay type: functional, cell-based; conditions: Homo sapiens, A2780, 72 h; outline: as §1
HCT-116 = assay: Inhibitory activity against colon tumor cell line HCT116 after 72 hr continuous exposure to compound; assay type: functional, cell-based; conditions: Homo sapiens, HCT-116, 72 h; outline: as §1
ADDP cell line = assay: Inhibitory activity against ovarian tumor cell line ADDP after 72 hr continuous exposure to compound; assay type: functional, cell-based; conditions: Homo sapiens; outline: as §1
[2] = target: Serine/threonine-protein phosphatase 2A catalytic subunit alpha isoform (Homo sapiens) (UniProt P67775); assay: The compound was tested for the selectivity against protein phosphatases 2A
Sequence of Serine/threonine-protein phosphatase 2A catalytic subunit alpha isoform (Homo sapiens) (P67775 whole entry, canonical isoform): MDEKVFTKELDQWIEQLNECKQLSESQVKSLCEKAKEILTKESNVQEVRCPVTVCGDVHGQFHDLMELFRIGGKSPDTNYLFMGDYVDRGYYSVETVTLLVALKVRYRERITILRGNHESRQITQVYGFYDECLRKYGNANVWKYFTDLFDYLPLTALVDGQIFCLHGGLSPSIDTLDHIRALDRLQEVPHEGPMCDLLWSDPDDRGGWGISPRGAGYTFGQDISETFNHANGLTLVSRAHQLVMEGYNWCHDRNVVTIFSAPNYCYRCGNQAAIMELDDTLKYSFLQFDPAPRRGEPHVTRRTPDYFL

DNA topoisomerase 2 = target: T1, DNA topoisomerase 2 (Drosophila melanogaster, UniProt P15348); assay: Inhibition of topoisomerase IIin vitro through a novel, non-DNA-strandcleaving mechanism
T1 sequence (P15348 whole entry): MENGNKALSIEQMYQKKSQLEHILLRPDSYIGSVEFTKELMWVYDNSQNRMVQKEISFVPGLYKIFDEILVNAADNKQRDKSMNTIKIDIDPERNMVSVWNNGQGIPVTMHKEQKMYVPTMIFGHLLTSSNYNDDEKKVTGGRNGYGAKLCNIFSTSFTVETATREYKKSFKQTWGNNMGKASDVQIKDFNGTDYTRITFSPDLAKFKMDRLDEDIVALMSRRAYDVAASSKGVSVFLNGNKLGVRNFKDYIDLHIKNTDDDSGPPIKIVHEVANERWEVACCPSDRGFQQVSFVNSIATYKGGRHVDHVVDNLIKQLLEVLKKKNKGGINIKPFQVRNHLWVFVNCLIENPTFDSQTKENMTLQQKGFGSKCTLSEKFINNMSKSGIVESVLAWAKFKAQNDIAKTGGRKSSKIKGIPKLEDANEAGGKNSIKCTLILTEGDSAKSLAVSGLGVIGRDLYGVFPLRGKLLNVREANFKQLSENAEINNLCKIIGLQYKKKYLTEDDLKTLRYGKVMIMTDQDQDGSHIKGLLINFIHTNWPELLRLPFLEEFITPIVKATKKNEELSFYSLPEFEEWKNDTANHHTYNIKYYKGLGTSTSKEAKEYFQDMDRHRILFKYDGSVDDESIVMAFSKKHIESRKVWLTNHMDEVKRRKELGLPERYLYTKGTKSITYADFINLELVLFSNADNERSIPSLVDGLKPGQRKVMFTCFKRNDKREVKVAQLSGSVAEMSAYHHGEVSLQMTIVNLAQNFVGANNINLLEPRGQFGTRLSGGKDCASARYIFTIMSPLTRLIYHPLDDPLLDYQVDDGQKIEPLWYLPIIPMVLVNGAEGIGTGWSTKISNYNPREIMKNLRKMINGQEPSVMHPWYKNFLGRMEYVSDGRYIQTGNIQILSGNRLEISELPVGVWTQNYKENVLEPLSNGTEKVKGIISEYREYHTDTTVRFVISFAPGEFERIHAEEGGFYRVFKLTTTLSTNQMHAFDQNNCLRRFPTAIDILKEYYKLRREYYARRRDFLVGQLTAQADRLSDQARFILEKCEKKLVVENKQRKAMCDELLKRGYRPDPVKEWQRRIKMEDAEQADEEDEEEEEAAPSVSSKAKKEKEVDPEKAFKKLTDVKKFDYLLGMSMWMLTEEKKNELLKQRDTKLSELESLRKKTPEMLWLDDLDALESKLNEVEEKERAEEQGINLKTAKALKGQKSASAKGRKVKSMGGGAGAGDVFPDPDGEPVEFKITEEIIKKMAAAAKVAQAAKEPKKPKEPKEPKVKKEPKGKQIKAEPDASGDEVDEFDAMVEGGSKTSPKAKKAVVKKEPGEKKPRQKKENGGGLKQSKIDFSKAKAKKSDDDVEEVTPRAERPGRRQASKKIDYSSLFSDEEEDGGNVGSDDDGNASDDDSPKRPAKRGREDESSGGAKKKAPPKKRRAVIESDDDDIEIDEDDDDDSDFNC

L1210 = assay: Inhibitory activity against L1210 leukemia cells; assay type: functional, cell-based; conditions: Mus musculus

Structure (SMILES) | IC50 (HT-29) [µM] | IC50 [1] [µM] | IC50 (143B) [µM] | IC50 (A2780) [µM] | IC50 (HCT-116) [µM] | IC50 (ADDP cell line) [µM] | Selectivity [2] | IC50 (DNA topoisomerase 2) [µM] | IC50 (L1210) [µM]
COC1OC(=O)[C@H]2[C@@H]1[C@@H]1CC[C@H]2O1 (some centres undefined) | 28 | > 1000 | > 1000 | 538 | 143 | 323 |  |  | 
CCCOC1OC(=O)[C@H]2[C@@H]1[C@@H]1CC[C@H]2O1 (some centres undefined) | 41 |  | > 1000 | 375 | 195 | 535 |  |  | 
CCOC1OC(=O)[C@H]2[C@@H]1[C@@H]1CC[C@H]2O1 (some centres undefined) | 26 |  | 103 | 100 | 80 | 107 |  |  | 
O=C1OC(=O)[C@H]2[C@@H]1[C@@H]1CC[C@H]2O1 | 33 |  | 43 | 50 | 24 | 47 |  |  | 
COC(=O)C1C(C(=O)O)[C@@H]2CC[C@H]1O2 (single isomer, unassigned) | 105 |  | 118 | 100 | 76 | 180 |  |  | 
CCCOC(=O)C1C(C(=O)O)[C@@H]2CC[C@H]1O2 (single isomer, unassigned) | 15 |  |  |  | 75 | 315 |  |  | 
CCOC(=O)C1C(C(=O)O)[C@@H]2CC[C@H]1O2 (single isomer, unassigned) | 243 | 0.45 | 437 | 185 | 266 | 330 | 6.6 |  | 
C[C@@]12C(=O)OC(=O)[C@]1(C)[C@H]1CC[C@@H]2O1 [CANTHARIDIN] | 6.4 |  | 10 | 10 | 9 | 11 |  |  | 
C[C@@](O)(/C=C/[C@H]1CC=CC(=O)O1)[C@@H](C[C@@H](O)\C=C/C=C\C=C\CO)OP(=O)(O)O [FOSTRIECIN] |  | 0.0034 |  |  |  |  |  | 40 | 0.46
